{"source": "paper PMC12467390", "about": "(ACS infectious diseases, 2025)", "key": {"[1]": {"biological_target": "4-hydroxybenzoate-3-monooxygenase (PHBH) (Pseudomonas fluorescens, UniProt P00438)", "sequence (P00438 whole entry)": "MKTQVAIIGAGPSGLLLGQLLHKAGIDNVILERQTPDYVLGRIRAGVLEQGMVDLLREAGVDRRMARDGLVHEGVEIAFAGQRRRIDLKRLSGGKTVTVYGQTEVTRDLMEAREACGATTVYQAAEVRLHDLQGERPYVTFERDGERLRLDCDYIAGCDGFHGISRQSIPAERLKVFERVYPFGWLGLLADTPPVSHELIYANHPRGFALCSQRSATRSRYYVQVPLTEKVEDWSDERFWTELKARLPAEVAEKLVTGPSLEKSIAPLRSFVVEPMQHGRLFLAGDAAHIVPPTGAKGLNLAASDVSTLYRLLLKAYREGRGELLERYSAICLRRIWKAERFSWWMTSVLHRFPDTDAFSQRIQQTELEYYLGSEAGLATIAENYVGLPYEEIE", "assay": "PHBH NADPH consumption assay", "type": "biochemical", "outline": "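PHBH came from a codon-optimized pobA gene expressed in E. coli: grown at 37 °C in LB with kanamycin, induced with 1 mM IPTG at 15 °C for 12–15 h. It was purified by imidazole elution at pH 8.0 and dialyzed overnight. Activity was measured with para-hydroxybenzoic acid as substrate, following NADPH consumption at A340. Time-dependence was assessed by pre-incubating inhibitor with enzyme for varying times before starting the reaction.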"}, "[2]": {"biological_target": "TetX6 (Chryseobacterium oncorhynchi, UniProt A0A316WTJ0)", "type": "biochemical", "conditions": "dark; no pre-incubation; none detected = no inhibition up to 2.5 mM"}, "[3]": {"test_system": "TetX7", "assay": "Steady-state TC consumption assay", "type": "biochemical", "conditions": "dark; for Apparent IC50 Values, TetX7: no pre-incubation, none detected = no inhibition up to 2.5 mM; for Time-dependence of TetX7 inhibition: pre-incubation 0-240 min"}, "[4]": {"biological_target": "Tet50 (Unknown prokaryotic organism, UniProt A0A059WYP6)", "sequence (A0A059WYP6 whole entry)": "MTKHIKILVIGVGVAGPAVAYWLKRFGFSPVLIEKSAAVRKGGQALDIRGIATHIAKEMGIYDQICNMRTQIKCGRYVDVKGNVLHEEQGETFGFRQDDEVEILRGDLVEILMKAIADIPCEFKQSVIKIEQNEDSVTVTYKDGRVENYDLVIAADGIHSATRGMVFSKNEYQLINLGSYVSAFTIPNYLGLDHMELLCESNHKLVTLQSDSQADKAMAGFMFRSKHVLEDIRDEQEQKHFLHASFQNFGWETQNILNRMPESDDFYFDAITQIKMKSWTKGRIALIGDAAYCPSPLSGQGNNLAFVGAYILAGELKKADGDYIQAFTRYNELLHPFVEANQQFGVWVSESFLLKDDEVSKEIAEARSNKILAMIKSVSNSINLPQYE", "assay": "Steady-state TC consumption assay", "type": "biochemical", "conditions": "for Apparent decay constant of IC50 versus pre-incubation time: Tet50"}, "[5]": {"test_system": "E. coli DH5αZ1 expressing TetX7 from pZE24", "assay": "MIC by broth microdilution, TetX7::pZE24", "type": "cell-based", "conditions": "for MIC, TetX7, + TC: presence of 8 μg/mL TC"}, "[6]": {"test_system": "E. coli DH5αZ1 empty vector (pZE24)", "assay": "MIC by broth microdilution, empty vector control", "type": "cell-based", "conditions": "for MIC: Escherichia coli; for MIC, Empty, + TC: presence of 8 μg/mL TC"}, "[7]": {"test_system": "E. coli DH5αZ1 expressing Tet50 from pZE24", "assay": "MIC by broth microdilution, Tet50::pZE24", "type": "cell-based", "conditions": "Escherichia coli, read-out: MIC, Tet50, − TC"}, "[8]": {"test_system": "TetX7", "assay": "Reversibility of TetX7 inhibition by exhaustive dialysis", "type": "biochemical", "conditions": "60 min pre-incubation in the dark; dialysis at 4 °C"}, "[9]": {"test_system": "E. coli DH5αZ1 expressing TetX7 from pZE24", "conditions": "aTC alone, ref [28],[30],[31]; cited from earlier work"}, "[10]": {"test_system": "E. coli DH5αZ1 empty vector (pZE24)", "conditions": "aTC alone; empty vector control; ref [28],[30],[31]; cited from earlier work"}, "[11]": {"test_system": "E. coli DH5αZ1 expressing TetX7 or Tet50", "conditions": "TC at 8 μg/mL; resistant strains; ref [28],[30],[31]; cited from earlier work"}, "[12]": {"test_system": "E. coli DH5αZ1 expressing Tet50 from pZE24", "conditions": "aTC alone, ref [28],[30],[31]; cited from earlier work"}, "[13]": {"conditions": "dark, compounds 1 and 2 up to 2.5 mM"}, "[14]": {"conditions": "shielded from light, pre-incubation 0-240 min"}}, "note": "Read-outs that look alike come from different tables or passages of the source.", "data": [{"smiles": "CC1(NCc2ccccc2)CC1", "note": "[Compound 1, N-(1-methyl)cyclopropylbenzylamine]", "values": [{"measurement": "Inhibition of PHBH", "setting": "[1]; blue light irradiation", "value": "potent time-dependent and dose-dependent inhibition"}, {"measurement": "Inhibition of PHBH", "setting": "[1]; [13]", "value": "no inhibition"}, {"measurement": "Apparent IC50 Values, TetX6", "setting": "[2]", "value": "none detected^a"}, {"measurement": "Apparent IC50 Values, TetX7", "setting": "[3]", "value": "none detected^a"}, {"measurement": "Time-dependence of Tet50 inhibition", "setting": "[4]; blue light irradiation", "value": "inhibit Tet50 in a time-dependent manner"}]}, {"smiles": "C#CCN(C)Cc1ccccc1", "note": "[Compound 2, N-methyl-N-benzyl-propargylamine]", "values": [{"measurement": "Inhibition of PHBH", "setting": "[1]; blue light irradiation", "value": "potent time-dependent and dose-dependent inhibition"}, {"measurement": "Inhibition of PHBH", "setting": "[1]; [13]", "value": "no inhibition"}, {"measurement": "Apparent IC50 Values, TetX6", "setting": "[2]", "value": "none detected^a"}, {"measurement": "Apparent IC50 Values, TetX7", "setting": "[3]", "value": "none detected^a"}, {"measurement": "Time-dependence of Tet50 inhibition", "setting": "[4]; blue light irradiation", "value": "inhibit Tet50 in a time-dependent manner"}]}, {"smiles": "Cc1c2c(c(O)c3c(O)c(CNC4(C)CC4)ccc13)C(=O)[C@]1(O)C(=O)C(C(N)=O)=C(O)[C@@H](N(C)C)[C@@H]1C2.Cl", "note": "[Compound 3, (4S,4aS,12aS)-4-(dimethylamino)-3,10,11,12a-tetrahydroxy-6-methyl-9-(((1-methylcyclopropyl)amino)methyl)-1,12-dioxo-1,4,4a,5,12,12a-hexahydrotetracene-2-carboxamide hydrochloride]", "values": [{"measurement": "Time-dependence of PHBH inhibition", "setting": "[1]; dark", "value": "time-dependence was observed"}, {"measurement": "Inhibition of PHBH", "setting": "[1]; [13]", "value": "Inhibition was detected"}, {"measurement": "MIC, TetX7, + TC", "setting": "[5]", "value": 8, "unit": "µg/mL"}, {"measurement": "MIC", "setting": "[6]; read-out: MIC, Empty, − TC", "value": 32, "unit": "µg/mL"}, {"measurement": "MIC, Empty, + TC", "setting": "[6]", "value": "<1", "unit": "µg/mL"}, {"measurement": "Time-dependence of TetX7 inhibition", "setting": "[3]", "value": "did not observe any time-dependence"}, {"measurement": "Apparent decay constant of IC50 versus pre-incubation time", "setting": "[4]; blue light irradiation", "value": "0.9 ± 0.3", "unit": "min⁻¹"}, {"measurement": "Time-dependence of Tet50 inhibition", "setting": "[4]; [14]", "value": "clear decrease in the apparent IC50 value correlating to longer enzyme–inhibitor pre-incubation times"}]}, {"smiles": "C#CCNCc1ccc2c(C)c3c(c(O)c2c1O)C(=O)[C@]1(O)C(=O)C(C(N)=O)=C(O)[C@@H](N(C)C)[C@@H]1C3.Cl", "note": "[Compound 4, (4S,4aS,12aS)-4-(dimethylamino)-3,10,11,12a-tetrahydroxy-6-methyl-1,12-dioxo-9-((prop-2-yn-1-ylamino)methyl)-1,4,4a,5,12,12a-hexahydrotetracene-2-carboxamide hydrochloride]", "values": [{"measurement": "Time-dependence of PHBH inhibition", "setting": "[1]; dark", "value": "time-dependence was observed"}, {"measurement": "Inhibition of PHBH", "setting": "[1]; [13]", "value": "Inhibition was detected"}, {"measurement": "MIC", "setting": "[7]", "value": 32, "unit": "µg/mL"}, {"measurement": "MIC, TetX7, + TC", "setting": "[5]", "value": 2, "unit": "µg/mL"}, {"measurement": "MIC", "setting": "[6]; read-out: MIC, Empty, − TC", "value": 32, "unit": "µg/mL"}, {"measurement": "MIC, Empty, + TC", "setting": "[6]", "value": "<1", "unit": "µg/mL"}, {"measurement": "Time-dependence of TetX7 inhibition", "setting": "[3]", "value": "did not observe any time-dependence"}, {"measurement": "Time-dependence of Tet50 inhibition", "setting": "[4]; blue light irradiation", "value": "slower time-dependent inactivation"}, {"measurement": "Time-dependence of Tet50 inhibition", "setting": "[4]; [14]", "value": "clear decrease in the apparent IC50 value correlating to longer enzyme–inhibitor pre-incubation times"}]}, {"smiles": "C#CCN(C)Cc1ccc2c(C)c3c(c(O)c2c1O)C(=O)[C@]1(O)C(=O)C(C(N)=O)=C(O)[C@@H](N(C)C)[C@@H]1C3", "note": "[Compound 5, (4S,4aS,12aS)-4-(dimethylamino)-3,10,11,12a-tetrahydroxy-6-methyl-9-((methyl(prop-2-yn-1-yl)amino)methyl)-1,12-dioxo-1,4,4a,5,12,12a-hexahydrotetracene-2-carboxamide]", "values": [{"measurement": "MIC", "setting": "[5]; Escherichia coli, read-out: MIC, TetX7, − TC", "value": 64, "unit": "µg/mL"}, {"measurement": "MIC, TetX7, + TC", "setting": "[5]", "value": 2, "unit": "µg/mL"}, {"measurement": "MIC, Empty, + TC", "setting": "[6]", "value": "<1", "unit": "µg/mL"}, {"measurement": "Time-dependence of TetX7 inhibition", "setting": "[3]", "value": "did not observe any time-dependence"}, {"measurement": "Apparent decay constant of IC50 versus pre-incubation time", "setting": "[4]; blue light irradiation", "value": "0.5 ± 0.1", "unit": "min⁻¹"}, {"measurement": "Time-dependence of Tet50 inhibition", "setting": "[4]; blue light irradiation", "value": "time- and light- dependent irreversible inactivation of Tet50"}, {"measurement": "Time-dependence of Tet50 inhibition", "setting": "[4]; [14]", "value": "clear decrease in the apparent IC50 value correlating to longer enzyme–inhibitor pre-incubation times"}, {"measurement": "TetX7 activity after exhaustive dialysis versus before", "setting": "[8]", "value": "reversed upon exhaustive dialysis"}]}, {"smiles": "CN(C)[C@@H]1C(O)=C(C(N)=O)C(=O)[C@@]2(O)C(O)=C3C(=O)c4c(O)cccc4[C@@](C)(O)[C@H]3C[C@@H]12", "note": "[TC, tetracycline, reference compound]", "values": [{"measurement": "MIC", "setting": "[6]; read-out: MIC of TC", "value": 1, "unit": "µg/mL"}]}, {"smiles": "Cc1c2c(c(O)c3c(O)cccc13)C(=O)[C@]1(O)C(=O)C(C(N)=O)=C(O)[C@@H](N(C)C)[C@@H]1C2", "note": "[aTC, anhydrotetracycline]", "values": [{"measurement": "MIC of aTC", "setting": "[9]", "value": 8, "unit": "µg/mL"}, {"measurement": "Inhibition of PHBH", "setting": "[1]; [13]", "value": "Inhibition was detected"}, {"measurement": "MIC of aTC", "setting": "[10]", "value": 4, "unit": "µg/mL"}, {"measurement": "Inhibitor concentration that rescues growth inhibitory activity of TC", "setting": "[11]", "value": "≥ 2", "unit": "µg/mL"}, {"measurement": "MIC of aTC", "setting": "[12]", "value": 8, "unit": "µg/mL"}, {"measurement": "Time-dependence of TetX7 inhibition", "setting": "[3]", "value": "did not observe any time-dependence"}, {"measurement": "Time-dependence of Tet50 inhibition", "setting": "[4]; blue light irradiation", "value": "time-dependent inhibition"}, {"measurement": "Time-dependence of Tet50 inhibition", "setting": "[4]; [14]", "value": "not time-dependent"}]}]}
